What all share (format): functional
One experiment has as its system Bacillus cereus. The experiment is described as follows: Minimum inhibitory concentration against Bacillus cereus MTCC 430. Put shortly: (§1)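 Microbroth dilution MIC determination, with results expressed in μg/mL. Where run in triplicate, the highest MIC of the three replicates is the value reported.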
The test system of experiment [1] is Enterococcus faecalis. The experiment is described as follows: Minimum inhibitory concentration against Enterococcus faecalis MTCC 439. The procedure, abridged: as §1
In experiment [2] the test system is Staphylococcus epidermidis. Nature of the experiment: Minimum inhibitory concentration against Staphylococcus epidermidis MTCC 155. The procedure, abridged:
as §1

Experiment [3] deals with Staphylococcus aureus. The experiment is described as follows: Minimum inhibitory concentration against Staphylococcus aureus MTCC 96. The procedure, abridged: as §1
Another experiment has as its system Bacillus pumilus. Nature of the experiment: Minimum inhibitory concentration against Bacillus pumilus MTCC 1607. The procedure, abridged:
as §1

Another experiment relates to Streptococcus pyogenes. The experiment is described as follows: Minimum inhibitory concentration against Streptococcus pyogenes MTCC 442. Put shortly:
as §1

In experiment [4] the test system is Enterococcus faecalis. Nature of the experiment: Minimum inhibitory concentration against Enterococcus faecalis ATCC 14506. Put shortly: as §1
For the next experiment, the system named is Klebsiella pneumoniae. The experiment is described as follows: Minimum inhibitory concentration against Klebsiella pneumoniae ATCC 10031. The procedure, abridged:
as §1

The subject of experiment [5] is Staphylococcus aureus. The experiment is described as follows: Minimum inhibitory concentration against Staphylococcus aureus ATCC 25923. Put shortly:
as §1

For experiment [6], the system named is Staphylococcus aureus. The experiment is described as follows: Minimum inhibitory concentration against Staphylococcus aureus ATCC 29213. The procedure, abridged: as §1
The test system of experiment [7] is Staphylococcus aureus. Nature of the experiment: Minimum inhibitory concentration against Staphylococcus aureus ATCC 14154. Put shortly:
as §1

Here are results for 12 compounds from ChEMBL document CHEMBL1139444, “Oxazolidinone: search for highly potent antibacterial” (2004).

≈ marks a conversion by molar mass, not a printed value.

As usually defined, the MIC is the lowest concentration found to suppress growth.

In the case of `CC(=O)NC[C@H]1CN(c2ccc(N3CCN(C(=O)/C=C/c4ccc(N)cc4)CC3)c(F)c2)C(=O)O1`, the MIC with Bacillus cereus is 1 µg/mL (≈ 2.08 µM); in the experiment on Enterococcus faecalis [1], 1 µg/mL (≈ 2.08 µM); in experiment [2], 0.5 µg/mL (≈ 1.04 µM); against Staphylococcus aureus [3], 1 µg/mL (≈ 2.08 µM); in the experiment on Bacillus pumilus, 1 µg/mL (≈ 2.08 µM); against Streptococcus pyogenes it was 2 µg/mL (≈ 4.15 µM).
Regarding `CC(=O)NC[C@H]1CN(c2ccc(N3CCN(C(=O)/C=C/c4ccc5c(c4)OCO5)CC3)c(F)c2)C(=O)O1`, the MIC was 1 µg/mL (≈ 1.96 µM) with Bacillus cereus; 2 µg/mL (≈ 3.92 µM) against Enterococcus faecalis [4]; 1 µg/mL (≈ 1.96 µM) against Enterococcus faecalis [1]; greater than 16 µg/mL in the experiment on Klebsiella pneumoniae; 1 µg/mL (≈ 1.96 µM) in experiment [2]; 2 µg/mL (≈ 3.92 µM) against Staphylococcus aureus [3]. For the same compound, the MIC in the experiment on Staphylococcus aureus [5] was 4 µg/mL (≈ 7.84 µM); with Staphylococcus aureus [6] it was 4 µg/mL (≈ 7.84 µM); in the experiment with Bacillus pumilus it was 1 µg/mL (≈ 1.96 µM); in the experiment with Staphylococcus aureus [7], 2 µg/mL (≈ 3.92 µM); in the experiment on Streptococcus pyogenes it was 2 µg/mL (≈ 3.92 µM).
With `CSc1ccc(/C=C/C(=O)N2CCN(c3ccc(N4C[C@H](CNC(C)=O)OC4=O)cc3F)CC2)cc1`, the MIC stood at 2 µg/mL (≈ 3.9 µM) in the experiment on Bacillus cereus; 2 µg/mL (≈ 3.9 µM) against Enterococcus faecalis [1]; 1 µg/mL (≈ 1.95 µM) in experiment [2]; 16 µg/mL (≈ 31.2 µM) against Staphylococcus aureus [3]; 2 µg/mL (≈ 3.9 µM) with Bacillus pumilus; 16 µg/mL (≈ 31.2 µM) in the experiment with Streptococcus pyogenes.
On to `CC(=O)NC[C@H]1CN(c2ccc(N3CCN(C(=O)/C=C/c4ccccc4)CC3)c(F)c2)C(=O)O1`, for which the MIC is 1 µg/mL (≈ 2.14 µM) against Bacillus cereus; 1 µg/mL (≈ 2.14 µM) in the experiment with Enterococcus faecalis [4]; 2 µg/mL (≈ 4.29 µM) against Enterococcus faecalis [1]; greater than 16 µg/mL against Klebsiella pneumoniae; 0.5 µg/mL (≈ 1.07 µM) in experiment [2]; 4 µg/mL (≈ 8.57 µM) against Staphylococcus aureus [3]. Besides, the MIC stood at 2 µg/mL (≈ 4.29 µM) against Staphylococcus aureus [5]; 4 µg/mL (≈ 8.57 µM) against Staphylococcus aureus [6]; 1 µg/mL (≈ 2.14 µM) in the experiment with Bacillus pumilus; 4 µg/mL (≈ 8.57 µM) with Staphylococcus aureus [7]; 2 µg/mL (≈ 4.29 µM) in the experiment with Streptococcus pyogenes.
As for `CC(=O)NC[C@H]1CN(c2ccc(N3CCN(C(=O)/C=C/c4ccc(NC(C)=O)cc4)CC3)c(F)c2)C(=O)O1`, the MIC with Bacillus cereus was found to be 4 µg/mL (≈ 7.64 µM); in the experiment with Enterococcus faecalis [1], 4 µg/mL (≈ 7.64 µM); in [2] it was 4 µg/mL (≈ 7.64 µM); with Staphylococcus aureus [3] it was 8 µg/mL (≈ 15.3 µM); in the experiment with Bacillus pumilus it was 8 µg/mL (≈ 15.3 µM); in the experiment with Streptococcus pyogenes, 8 µg/mL (≈ 15.3 µM).
For the compound `C/C(S)=N/C[C@H]1CN(c2ccc(N3CCN(C(=O)/C=C/c4ccccc4)CC3)c(F)c2)C(=O)O1`, the MIC in the experiment on Bacillus cereus is 0.5 µg/mL (≈ 1.04 µM); in the experiment with Enterococcus faecalis [4] it was 0.5 µg/mL (≈ 1.04 µM); against Enterococcus faecalis [1] it was 0.5 µg/mL (≈ 1.04 µM); in the experiment on Klebsiella pneumoniae, greater than 16 µg/mL; in experiment [2] it was 0.25 µg/mL (≈ 0.518 µM); with Staphylococcus aureus [3] it was 2 µg/mL (≈ 4.14 µM). The MIC was determined as 1 µg/mL (≈ 2.07 µM) in the experiment with Staphylococcus aureus [5]; 1 µg/mL (≈ 2.07 µM) in the experiment with Staphylococcus aureus [6]; 0.5 µg/mL (≈ 1.04 µM) in the experiment with Bacillus pumilus; 2 µg/mL (≈ 4.14 µM) in the experiment on Staphylococcus aureus [7]; 0.5 µg/mL (≈ 1.04 µM) in the experiment on Streptococcus pyogenes.
In the case of `CC(=O)NC[C@H]1CN(c2ccc(N3CCN(C(=O)/C=C/c4cccc(O)c4)CC3)c(F)c2)C(=O)O1`, the MIC was 0.5 µg/mL (≈ 1.04 µM) against Bacillus cereus; 1 µg/mL (≈ 2.07 µM) in the experiment on Enterococcus faecalis [4]; 1 µg/mL (≈ 2.07 µM) with Enterococcus faecalis [1]; greater than 16 µg/mL in the experiment on Klebsiella pneumoniae; 0.25 µg/mL (≈ 0.518 µM) in experiment [2]; 2 µg/mL (≈ 4.14 µM) with Staphylococcus aureus [3]. Moreover, the MIC against Staphylococcus aureus [5] was 4 µg/mL (≈ 8.29 µM); in the experiment with Staphylococcus aureus [6], 1 µg/mL (≈ 2.07 µM); in the experiment with Bacillus pumilus, 0.5 µg/mL (≈ 1.04 µM); with Staphylococcus aureus [7], 4 µg/mL (≈ 8.29 µM); in the experiment on Streptococcus pyogenes it was 2 µg/mL (≈ 4.14 µM).
For the compound `C/C(S)=N/C[C@H]1CN(c2ccc(N3CCN(C(=O)/C=C/c4ccc(F)cc4)CC3)c(F)c2)C(=O)O1`, the MIC in the experiment with Bacillus cereus was 0.5 µg/mL (≈ 0.999 µM); in the experiment on Enterococcus faecalis [4], 2 µg/mL (≈ 4 µM); in the experiment on Enterococcus faecalis [1], 0.5 µg/mL (≈ 0.999 µM); with Klebsiella pneumoniae, greater than 16 µg/mL; in experiment [2] it was 0.5 µg/mL (≈ 0.999 µM); in the experiment on Staphylococcus aureus [3], 1 µg/mL (≈ 2 µM). Besides, the MIC against Staphylococcus aureus [5] was 4 µg/mL (≈ 7.99 µM); in the experiment on Staphylococcus aureus [6] it was 4 µg/mL (≈ 7.99 µM); against Bacillus pumilus, 0.5 µg/mL (≈ 0.999 µM); in the experiment with Staphylococcus aureus [7] it was 1 µg/mL (≈ 2 µM); against Streptococcus pyogenes, 2 µg/mL (≈ 4 µM).
Turning to `C/C(S)=N/C[C@H]1CN(c2ccc(N3CCN(C(=O)/C=C/c4ccc5c(c4)OCO5)CC3)c(F)c2)C(=O)O1`, the MIC in the experiment with Bacillus cereus amounted to 0.25 µg/mL (≈ 0.475 µM); in the experiment on Enterococcus faecalis [4], 0.25 µg/mL (≈ 0.475 µM); against Enterococcus faecalis [1], 8 µg/mL (≈ 15.2 µM); in the experiment on Klebsiella pneumoniae, 2 µg/mL (≈ 3.8 µM); in [2], 1 µg/mL (≈ 1.9 µM); in the experiment on Staphylococcus aureus [3], 1 µg/mL (≈ 1.9 µM). Further, the minimal inhibitory concentration (MIC) in the experiment on Staphylococcus aureus [5] stood at 0.5 µg/mL (≈ 0.95 µM); with Staphylococcus aureus [6] it was 1 µg/mL (≈ 1.9 µM); against Bacillus pumilus, 0.25 µg/mL (≈ 0.475 µM); in the experiment on Staphylococcus aureus [7], 1 µg/mL (≈ 1.9 µM); in the experiment with Streptococcus pyogenes it was 4 µg/mL (≈ 7.6 µM).
`CC(=O)NC[C@H]1CN(c2ccc(N3CCN(C(=O)/C=C/c4ccc(O)cc4)CC3)c(F)c2)C(=O)O1`: the MIC against Bacillus cereus is 0.5 µg/mL (≈ 1.04 µM); with Enterococcus faecalis [4] it was 2 µg/mL (≈ 4.14 µM); in the experiment on Enterococcus faecalis [1] it was 1 µg/mL (≈ 2.07 µM); in the experiment on Klebsiella pneumoniae, greater than 16 µg/mL; in experiment [2], 0.25 µg/mL (≈ 0.518 µM); with Staphylococcus aureus [3], 2 µg/mL (≈ 4.14 µM). In addition, the MIC with Staphylococcus aureus [5] was determined as 1 µg/mL (≈ 2.07 µM); against Staphylococcus aureus [6], 2 µg/mL (≈ 4.14 µM); with Bacillus pumilus, 1 µg/mL (≈ 2.07 µM); against Staphylococcus aureus [7], 2 µg/mL (≈ 4.14 µM); against Streptococcus pyogenes, 2 µg/mL (≈ 4.14 µM).
In the case of `CC(=O)NC[C@H]1CN(c2ccc(N3CCN(C(=O)/C=C/c4ccc(-c5ccccc5)cc4)CC3)c(F)c2)C(=O)O1`, the MIC (against Bacillus cereus; against Enterococcus faecalis [1]; in experiment [2]; in the experiment with Staphylococcus aureus [3]; with Bacillus pumilus; in the experiment with Streptococcus pyogenes) was greater than 16 µg/mL each time.
As to `CC(=O)NC[C@H]1CN(c2ccc(N3CCN(C(=O)/C=C/c4ccc(OC(C)=O)c(OC(C)=O)c4)CC3)c(F)c2)C(=O)O1`, the MIC against Bacillus cereus came out at 2 µg/mL (≈ 3.43 µM); in the experiment on Enterococcus faecalis [1], 2 µg/mL (≈ 3.43 µM); in experiment [2], 1 µg/mL (≈ 1.72 µM); in the experiment on Staphylococcus aureus [3], 4 µg/mL (≈ 6.87 µM); with Bacillus pumilus it was 2 µg/mL (≈ 3.43 µM); against Streptococcus pyogenes it was 4 µg/mL (≈ 6.87 µM).
